Source: publication PMC9444296 (Investigative Radiology, 2022)
“Also recorded” adds a separate entry of the source. Where two headings read alike, the source gives them in different places.

Assays:
[1] = Plasma stability, rat plasma; assay type: in vitro ADME; conditions: 0.5 mM, 37°C, HPLC; for average remaining percentage of intact MT218: n = 2
Method in brief: (§1)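 Test compound at 0.5 mM was incubated in human, rat or dog plasma at 37°C for up to 48 h, with PBS as control. Samples were mixed with methanol, centrifuged, and the intact compound was quantified by analytical reversed-phase (C18) HPLC.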

[2] = Plasma stability, dog plasma; assay type: in vitro ADME; conditions: 0.5 mM, 37°C, HPLC; for average remaining percentage of intact MT218: n = 2
Method in brief: as §1

[3] = Metabolic stability in human hepatocytes; assay type: in vitro ADME; conditions: 2 hours of incubation, LC-MS/MS
[4] = Metabolic stability in beagle dog hepatocytes; assay type: in vitro ADME; conditions: 2 hours of incubation, LC-MS/MS
CYP2C19 = CYP2C19 (Homo sapiens, UniProt P33261); assay: CYP2C19 inhibition in human liver microsomes; assay type: in vitro ADME; conditions: 0.01, 0.1, 1, 10, and 100 μM, pooled human liver microsomes 0.5 mg/mL
CYP2D6 = CYP2D6 (Homo sapiens, UniProt P10635); assay: CYP2D6 inhibition in human liver microsomes; assay type: in vitro ADME; conditions: 0.01, 0.1, 1, 10, and 100 μM, pooled human liver microsomes 0.5 mg/mL
MDR1 = MDR1 (Homo sapiens, UniProt P08183); assay: MDR1 inhibition, membrane vesicles; assay type: in vitro ADME; conditions: 1, 5, 10, 50, and 100 μM
BCRP = BCRP (Homo sapiens, UniProt Q9UNQ0); assay: BCRP inhibition, membrane vesicles; assay type: in vitro ADME; conditions: 1, 5, 10, 50, and 100 μM
OATP1B3 = OATP1B3 (Homo sapiens, UniProt Q9NPD5); assay: OATP1B3 inhibition, HEK293 cells; assay type: in vitro ADME; conditions: 1, 5, 10, 50, and 100 μM
OAT1 = OAT1 (Homo sapiens, UniProt Q4U2R8); assay: OAT1 inhibition, HEK293 cells; assay type: in vitro ADME; conditions: 1, 5, 10, 50, and 100 μM
OAT3 = OAT3 (Homo sapiens, UniProt Q8TCC7); assay: OAT3 inhibition, HEK293 cells; assay type: in vitro ADME; conditions: 1, 5, 10, 50, and 100 μM
MATE2K = MATE2K (Homo sapiens, UniProt Q86VL8); assay: MATE2K inhibition, HEK293 cells; assay type: in vitro ADME; conditions: 1, 5, 10, 50, and 100 μM
[5] = system: PC3 human prostate cancer xenografts; assay: Contrast-enhanced MRI of PC3 prostate tumor xenografts in rats; assay type: in vivo, rat; conditions: PC3 tumors in rats, 3 T, n = 6
Method in brief: (§2)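 Male rats carried subcutaneous flank xenografts of 4 × 10⁶ PC3 or 8 × 10⁶ LNCaP cells in Matrigel-PBS (1:1) and were imaged once tumours exceeded 100 mm³. Scans used 1 mm slices, 2 averages and a 128 × 128 matrix. The same tumour-bearing rats were reused across agents and doses, with a clinical Gd agent at 0.1 mmol Gd/kg as comparator.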

[6] = system: LNCaP human prostate tumors; assay: Contrast-enhanced MRI of LNCaP prostate tumor xenografts in rats; assay type: in vivo, rat; conditions: 3 T, n = 3
Method in brief: as §2

HRH1 = HRH1 (Homo sapiens, UniProt P35367); assay: SAFETYscan E/IC50 assay, HRH1; assay type: biochemical; conditions: concentration range 0.005 to 100 μM
Method in brief: (§3)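 Contract-laboratory in vitro panel of 78 targets, run in agonist and/or antagonist modes under provider SOPs over 0.005 to 100 μM. Panel formats included enzyme fragment complementation, FLIPR-based cellular assays, kinase binding and enzymatic assays.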

CNR2 = CNR2 (Homo sapiens, UniProt P34972); assay: SAFETYscan E/IC50 assay, CNR2; assay type: biochemical; conditions: concentration range 0.005 to 100 μM
Method in brief: as §3

OPRD1 = OPRD1 (Homo sapiens, UniProt P41143); assay: SAFETYscan E/IC50 assay, OPRD1; assay type: biochemical; conditions: concentration range 0.005 to 100 μM
Method in brief: as §3

MAOA = MAOA (Homo sapiens, UniProt P21397); assay: SAFETYscan E/IC50 assay, MAOA; assay type: biochemical; conditions: concentration range 0.005 to 100 μM
Method in brief: as §3

[7] = system: 78 common biological targets; assay: SAFETYscan 78-target panel; assay type: biochemical; conditions: 0.005 to 100 μM
Excretion in SD rats = assay type: in vivo, rat
Method in brief: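 Non-GLP study in SD rats given a single IV dose of 0.1 mmol/kg. One group (3/sex) gave urine and feces predose and at 0–4, 4–8, 8–24, 24–48, 48–72, 72–96, 96–120 and 120–144 h. A second group with conscious biliary cannulation gave bile 30 min predose and at 0–1, 1–2, 2–4, 4–6 and 6–8 h. Gd was measured by ICP-MS.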

beagle dogs = assay: Single and repeated dose toxicity and toxicokinetics in beagle dogs; assay type: in vivo, dog; conditions: for accumulation ratio AUC0–24h (D14)/AUC0–24h (D1) of Gd: 14 days
Method in brief: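 GLP study in beagle dogs aged 6–7 months (M 7.34–10.58 kg, F 6.50–9.87 kg). Dosing was a single IV 0.70 mmol/kg or daily IV 0.07, 0.21 or 0.70 mmol/kg/d for 2 weeks, with saline placebo and a 2-week recovery. Clinical observation, organ weights and macro/microscopic histopathology were done. Gd accumulation ratio was AUC0–24h(D14)/AUC0–24h(D1).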

CYP2B6 = conditions: human primary hepatocytes, 1, 10, and 100 μM
CYP3A4 = conditions: human primary hepatocytes, 1, 10, and 100 μM
hERG = hERG (Homo sapiens, UniProt Q12809); conditions: HEK293, whole-cell patch clamp
Sequence of hERG (Q12809 whole entry): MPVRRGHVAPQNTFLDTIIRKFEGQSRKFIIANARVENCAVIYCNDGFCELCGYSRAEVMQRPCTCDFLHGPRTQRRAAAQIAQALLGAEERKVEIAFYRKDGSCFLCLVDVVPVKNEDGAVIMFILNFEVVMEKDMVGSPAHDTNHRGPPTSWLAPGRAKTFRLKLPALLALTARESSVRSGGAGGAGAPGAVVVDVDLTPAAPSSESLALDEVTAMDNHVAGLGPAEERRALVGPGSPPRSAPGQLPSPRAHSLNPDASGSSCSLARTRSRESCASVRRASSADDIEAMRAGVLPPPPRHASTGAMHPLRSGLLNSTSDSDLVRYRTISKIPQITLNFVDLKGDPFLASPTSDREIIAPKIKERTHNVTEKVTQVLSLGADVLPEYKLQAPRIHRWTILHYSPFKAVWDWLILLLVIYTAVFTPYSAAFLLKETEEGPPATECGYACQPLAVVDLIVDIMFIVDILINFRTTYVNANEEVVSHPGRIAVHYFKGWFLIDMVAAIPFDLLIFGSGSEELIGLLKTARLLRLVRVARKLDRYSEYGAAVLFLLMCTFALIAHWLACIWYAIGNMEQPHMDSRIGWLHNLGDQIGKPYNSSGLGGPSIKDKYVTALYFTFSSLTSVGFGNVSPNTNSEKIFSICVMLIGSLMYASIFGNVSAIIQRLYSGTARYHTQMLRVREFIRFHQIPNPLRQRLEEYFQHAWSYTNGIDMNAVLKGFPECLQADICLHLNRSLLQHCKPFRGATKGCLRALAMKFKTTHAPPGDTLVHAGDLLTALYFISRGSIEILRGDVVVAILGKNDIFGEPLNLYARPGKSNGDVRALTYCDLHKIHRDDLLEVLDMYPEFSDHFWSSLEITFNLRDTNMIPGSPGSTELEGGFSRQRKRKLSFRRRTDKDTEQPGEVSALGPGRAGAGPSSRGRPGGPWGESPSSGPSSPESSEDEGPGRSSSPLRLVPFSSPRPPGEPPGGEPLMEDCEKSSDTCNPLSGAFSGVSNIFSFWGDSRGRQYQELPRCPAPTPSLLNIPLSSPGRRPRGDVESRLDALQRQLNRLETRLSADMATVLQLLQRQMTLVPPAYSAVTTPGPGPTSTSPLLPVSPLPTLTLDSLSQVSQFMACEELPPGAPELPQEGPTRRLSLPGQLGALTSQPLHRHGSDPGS

Sequence of CYP2D6 (P10635 whole entry): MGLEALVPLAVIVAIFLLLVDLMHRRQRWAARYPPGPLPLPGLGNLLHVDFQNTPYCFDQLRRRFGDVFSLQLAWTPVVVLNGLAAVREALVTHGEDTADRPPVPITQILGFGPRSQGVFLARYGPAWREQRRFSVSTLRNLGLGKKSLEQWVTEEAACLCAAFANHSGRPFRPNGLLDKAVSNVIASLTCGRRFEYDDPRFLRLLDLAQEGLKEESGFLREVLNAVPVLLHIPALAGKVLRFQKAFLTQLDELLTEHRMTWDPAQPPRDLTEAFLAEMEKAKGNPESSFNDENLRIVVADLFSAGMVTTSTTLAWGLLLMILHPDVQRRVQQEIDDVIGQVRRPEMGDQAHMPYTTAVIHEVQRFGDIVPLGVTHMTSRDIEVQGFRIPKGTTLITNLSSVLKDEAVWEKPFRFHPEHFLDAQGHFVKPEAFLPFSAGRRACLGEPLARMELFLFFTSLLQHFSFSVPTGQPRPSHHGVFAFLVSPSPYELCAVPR
Sequence of OAT3 (Q8TCC7 whole entry): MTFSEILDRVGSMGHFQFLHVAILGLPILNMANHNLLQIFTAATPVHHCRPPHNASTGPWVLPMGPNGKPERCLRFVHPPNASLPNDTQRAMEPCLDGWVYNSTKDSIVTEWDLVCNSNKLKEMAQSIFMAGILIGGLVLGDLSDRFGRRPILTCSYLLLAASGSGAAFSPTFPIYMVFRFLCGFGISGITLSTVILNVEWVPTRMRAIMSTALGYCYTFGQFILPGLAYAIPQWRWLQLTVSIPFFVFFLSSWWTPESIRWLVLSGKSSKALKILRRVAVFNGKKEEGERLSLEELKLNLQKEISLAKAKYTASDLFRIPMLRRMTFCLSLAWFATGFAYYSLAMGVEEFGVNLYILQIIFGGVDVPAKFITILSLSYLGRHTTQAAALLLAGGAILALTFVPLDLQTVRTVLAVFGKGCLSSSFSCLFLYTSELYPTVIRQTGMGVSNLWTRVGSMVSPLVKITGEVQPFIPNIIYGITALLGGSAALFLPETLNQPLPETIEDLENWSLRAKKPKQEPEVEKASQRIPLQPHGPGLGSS
Sequence of CNR2 (P34972 whole entry): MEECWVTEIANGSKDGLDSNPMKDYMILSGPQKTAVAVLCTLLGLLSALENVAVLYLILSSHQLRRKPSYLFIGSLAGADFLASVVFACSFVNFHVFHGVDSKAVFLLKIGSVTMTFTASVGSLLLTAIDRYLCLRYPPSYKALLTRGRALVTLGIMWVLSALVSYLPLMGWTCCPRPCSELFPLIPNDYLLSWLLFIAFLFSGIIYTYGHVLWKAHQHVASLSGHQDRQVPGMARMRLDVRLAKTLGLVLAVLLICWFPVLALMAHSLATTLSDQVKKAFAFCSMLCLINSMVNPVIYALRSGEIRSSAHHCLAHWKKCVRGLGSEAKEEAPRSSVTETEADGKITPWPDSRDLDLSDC
Sequence of MATE2K (Q86VL8 1-566 isoform Q86VL8-3): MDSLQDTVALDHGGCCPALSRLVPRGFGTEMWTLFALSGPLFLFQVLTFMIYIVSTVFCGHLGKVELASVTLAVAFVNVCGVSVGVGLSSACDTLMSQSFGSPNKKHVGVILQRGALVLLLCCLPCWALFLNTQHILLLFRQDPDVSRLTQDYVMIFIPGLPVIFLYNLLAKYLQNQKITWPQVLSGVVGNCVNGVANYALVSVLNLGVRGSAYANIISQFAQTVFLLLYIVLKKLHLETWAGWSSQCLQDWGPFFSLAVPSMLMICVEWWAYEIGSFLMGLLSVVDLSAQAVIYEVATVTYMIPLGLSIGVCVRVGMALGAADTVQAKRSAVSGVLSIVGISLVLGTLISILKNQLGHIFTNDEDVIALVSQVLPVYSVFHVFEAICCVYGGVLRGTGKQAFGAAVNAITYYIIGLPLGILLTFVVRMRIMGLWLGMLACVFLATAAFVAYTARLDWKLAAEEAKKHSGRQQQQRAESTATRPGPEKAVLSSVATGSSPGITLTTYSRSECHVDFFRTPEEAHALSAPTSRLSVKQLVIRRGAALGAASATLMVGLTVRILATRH
Sequence of OAT1 (Q4U2R8 whole entry): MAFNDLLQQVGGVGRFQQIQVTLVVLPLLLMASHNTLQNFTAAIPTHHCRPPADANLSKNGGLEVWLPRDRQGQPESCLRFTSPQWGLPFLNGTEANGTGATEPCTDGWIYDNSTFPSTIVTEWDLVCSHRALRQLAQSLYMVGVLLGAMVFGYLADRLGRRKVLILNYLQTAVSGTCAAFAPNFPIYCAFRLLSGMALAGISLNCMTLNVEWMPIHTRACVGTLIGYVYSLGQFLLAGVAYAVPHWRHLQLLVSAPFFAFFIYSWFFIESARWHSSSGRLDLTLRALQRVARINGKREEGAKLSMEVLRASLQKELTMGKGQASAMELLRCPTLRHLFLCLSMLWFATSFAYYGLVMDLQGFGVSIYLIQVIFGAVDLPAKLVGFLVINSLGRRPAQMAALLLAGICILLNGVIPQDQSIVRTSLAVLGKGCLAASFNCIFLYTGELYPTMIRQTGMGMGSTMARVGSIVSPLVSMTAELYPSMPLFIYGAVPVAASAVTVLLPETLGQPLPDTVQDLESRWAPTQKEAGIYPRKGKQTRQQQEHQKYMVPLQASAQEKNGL
Sequence of BCRP (Q9UNQ0 whole entry): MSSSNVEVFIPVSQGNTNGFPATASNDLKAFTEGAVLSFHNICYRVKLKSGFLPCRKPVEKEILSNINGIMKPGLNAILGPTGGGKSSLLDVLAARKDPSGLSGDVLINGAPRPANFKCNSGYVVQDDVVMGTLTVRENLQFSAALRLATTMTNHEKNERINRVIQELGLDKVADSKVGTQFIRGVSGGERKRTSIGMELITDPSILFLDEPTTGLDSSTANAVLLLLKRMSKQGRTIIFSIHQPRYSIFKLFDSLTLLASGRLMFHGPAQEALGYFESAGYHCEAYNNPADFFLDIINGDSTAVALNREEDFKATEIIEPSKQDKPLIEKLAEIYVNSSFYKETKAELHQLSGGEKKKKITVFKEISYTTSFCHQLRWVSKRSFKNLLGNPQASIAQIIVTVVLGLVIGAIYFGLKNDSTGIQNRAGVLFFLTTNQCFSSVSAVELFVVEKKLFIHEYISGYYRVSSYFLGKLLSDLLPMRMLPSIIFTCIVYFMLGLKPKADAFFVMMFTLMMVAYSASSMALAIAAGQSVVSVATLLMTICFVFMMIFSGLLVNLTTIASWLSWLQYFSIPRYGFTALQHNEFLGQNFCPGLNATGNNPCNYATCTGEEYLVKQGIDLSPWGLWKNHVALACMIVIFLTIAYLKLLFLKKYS
Sequence of MAOA (P21397 whole entry, species assumed): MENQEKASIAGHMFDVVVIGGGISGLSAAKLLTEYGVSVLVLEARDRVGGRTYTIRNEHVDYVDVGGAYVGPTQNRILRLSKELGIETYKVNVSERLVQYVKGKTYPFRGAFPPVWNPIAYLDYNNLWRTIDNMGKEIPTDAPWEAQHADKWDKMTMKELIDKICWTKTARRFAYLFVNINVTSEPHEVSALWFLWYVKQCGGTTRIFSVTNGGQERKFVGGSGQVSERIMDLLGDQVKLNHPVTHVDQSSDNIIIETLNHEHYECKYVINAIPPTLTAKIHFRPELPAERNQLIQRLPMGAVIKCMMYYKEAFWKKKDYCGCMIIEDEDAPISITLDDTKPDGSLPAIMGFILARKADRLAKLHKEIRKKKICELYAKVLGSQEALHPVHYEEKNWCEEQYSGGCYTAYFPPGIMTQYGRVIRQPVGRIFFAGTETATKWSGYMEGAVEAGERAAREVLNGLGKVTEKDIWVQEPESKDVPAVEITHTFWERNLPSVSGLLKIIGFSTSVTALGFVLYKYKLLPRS

Q: What does the source list for ZD2-N3-Gd(HP-DO3A) [MT218]?
A: average remaining percentage of intact MT218 ([1]; 1 h): 74.87%; average remaining percentage of intact MT218 ([1]; 3 h): 20.54%; average remaining percentage of intact MT218 ([1]; 6 h): 4.61%; average remaining percentage of intact MT218 ([1]; 28 h): 0%; average remaining percentage of intact MT218 ([1]; 48 h): 0%; enzymatic degradation half-life (t1/2) [1]: 1.63 h; average remaining percentage of intact MT218 ([2]; 1 h): 89.19%; average remaining percentage of intact MT218 ([2]; 3 h): 71.45%; average remaining percentage of intact MT218 ([2]; 6 h): 47.81%; average remaining percentage of intact MT218 ([2]; 28 h): 11.23%; average remaining percentage of intact MT218 ([2]; 48 h): 5.38%; enzymatic degradation half-life (t1/2) [2]: 5.85 h; remaining MT218 [3]: 61.1%; remaining MT218 [4]: 41.0%; inhibition of CYP2C19 activity (CYP2C19): did not inhibit; inhibition of CYP2D6 activity (CYP2D6): did not inhibit; inhibition of MDR1 transporter activity (MDR1): no inhibition potential; inhibition of BCRP transporter activity (BCRP): no inhibition potential; inhibition of OATP1B3 transporter activity (OATP1B3): no inhibition potential; inhibition of OAT1 transporter activity (OAT1): no inhibition potential; inhibition of OAT3 transporter activity (OAT3): no inhibition potential; inhibition of MATE2K transporter activity (MATE2K): no inhibition potential; CNR ([5]; 0.02 mmol Gd/kg IV, 10 minutes postinjection): 2.67 ± 1.05; CNR ([5]; 0.02 mmol Gd/kg IV, 30 minutes postinjection): 1.97 ± 0.67; CNR ([5]; 0.04 mmol Gd/kg IV, 10 minutes postinjection): 5.94 ± 1.68; CNR ([5]; 0.04 mmol Gd/kg IV, 30 minutes postinjection): 4.92 ± 0.79; CNR ([6]; 0.02 mmol/kg IV): 0.88 ± 0.06; CNR ([6]; 0.04 mmol/kg IV): 1.13 ± 0.38; inhibition rate (HRH1): 17.77%; inhibition rate (CNR2): 12.4%; inhibition rate (OPRD1): 11.08%; inhibition rate (MAOA): 10.21%; target-specific secondary pharmacologic activity [7]: did not exhibit any notable target-specific secondary pharmacologic activity; total excretion of injected Gd in bile, feces, and urine (Excretion in SD rats; SD rats, 0.1 mmol/kg single IV, within 6 days, ICP-MS): 100.01% ± 10.85% of the injected dose; injected dose excreted in urine (Excretion in SD rats; rats, single dose, within the first 8 hours postinjection): Greater than 80%; NOAEL (beagle dogs; dog, single dosing): not established; mortality or moribundity (beagle dogs; dogs, any dose group, up to 0.70 mmol/kg/d): no mortality or morbidity; also recorded: No mortality or moribundity; clinical observations (body weight, food consumption, temperature, ophthalmoscopy, hematology, coagulation, clinical chemistry, urinalysis) (beagle dogs; dogs, any dose level): No MT218-related changes; pathological findings (beagle dogs; dogs, both sexes, repeated 0.21 mmol/kg/d and 0.70 mmol/kg/d): reversible renal tubule degeneration; NOAEL (beagle dogs; dogs, repeated daily IV dose for 14 days): 0.07 mmol/kg/day; pathological findings (beagle dogs; dogs, repeated low doses 0.07 mmol/kg/d): No renal abnormality; pathological findings (beagle dogs; dogs, single dose 0.70 mmol/kg, no longer evident on day 15): mild bilateral tubule degeneration of proximal and distal tubules; clinical signs during the dosing period (beagle dogs; dogs, single- and repeated-medium and high-dose groups, disappeared after dosing completion): Sporadic symptoms of emesis, retching, and salivation; accumulation ratio AUC0–24h (D14)/AUC0–24h (D1) of Gd (beagle dogs; female dogs, high dose 0.70 mmol/kg/d IV): 1.00; accumulation ratio AUC0–24h (D14)/AUC0–24h (D1) of Gd (beagle dogs; female dogs, low dose 0.07 mmol/kg/d IV): 0.91; accumulation ratio AUC0–24h (D14)/AUC0–24h (D1) of Gd (beagle dogs; female dogs, medium dose 0.21 mmol/kg/d IV): 0.99; accumulation ratio AUC0–24h (D14)/AUC0–24h (D1) of Gd (beagle dogs; male dogs, high dose 0.70 mmol/kg/d IV): 1.02; accumulation ratio AUC0–24h (D14)/AUC0–24h (D1) of Gd (beagle dogs; male dogs, low dose 0.07 mmol/kg/d IV): 0.92; accumulation ratio AUC0–24h (D14)/AUC0–24h (D1) of Gd (beagle dogs; male dogs, medium dose 0.21 mmol/kg/d IV): 1.07; mRNA expression level of CYP1A2 vs vehicle controls (CYP1A2; 100 μM, human hepatocytes, 1 of the 3 lots of cells): 2.10 fold; induction on enzyme activity of CYP1A2 (CYP1A2; human primary hepatocytes, 1, 10, and 100 μM): no induction; induction of mRNA expression of CYP2B6 (CYP2B6): did not induce; induction on enzyme activity of CYP2B6 (CYP2B6): no induction; induction of mRNA expression of CYP3A4 (CYP3A4): did not induce; induction on enzyme activity of CYP3A4 (CYP3A4): no induction; average inhibition of the hERG currents (hERG; 30.69 μM): 36.87% ± 6.93%; average inhibition of the hERG currents (hERG; 103.54 μM): 52.19% ± 0.82%
